Lipid droplet – modulators of hepatic lipid droplet formation | inhibition, % at 6.5 µM | AID 1656 | actives 0.4% (n = 240,000) | AML12 mouse hepatocytes, oleate lipid droplets, BODIPY imaging;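 active = lipid droplet intensity inhibited by at least 50%, with more than 500 cells counted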
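Assay system: AML12 mouse liver cells | Compound dosing: One dose, 6.5 µM compound | Read-out basis: Droplet intensity reduction, % inhibition | Measured by: Fluorescence imaging, 20x objective, two fields per well | Schedule: Overnight treatment with compound plus oleate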
Arr AP2 block – blocks beta-arrestin peptide binding to AP2 adaptin; actives 0.31% (n = 340,000); FITC-arrestin peptide / GST-AP2 beads, flow cytometry; AP2 beta2 appendage carries R879A mutation; AID 504490; inhibition, % at 10 µM;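 active = inhibition above a set limit, near 3 SD of compounds lacking own fluorescence, cut at about 54% in these data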;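 note: plate controls were DMSO wells for no effect and 5 µM unlabelled arrestin peptide for full effect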
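Material – GST-tagged AP2 beta2-adaptin appendage (R879A) on 4 µm glutathione beads · Probe or stimulus – fluorescein-tagged arrestin peptide at 50 nM final · Timing – 12 min plus 1 h, RT · Detection – bead flow cytometry, FITC channel · Read-out basis – inhibition as reduced fluorescein signal on beads, percent · Medium – PBS plus Tween 20 (0.05%) and BSA (0.1%)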
CendR NRP1 mod – modulators of CendR peptide binding to human neuropilin-1 | inhibition, % at 25 µM | actives 0.85% (n = 360,000) | FAM-RPARPAR peptide binding to NRP-1, fluorescence polarization | O14786;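 active = inhibition or corrected inhibition above about 18%, plus a signal ratio from 0.5 to 1.5, limit read from the data, passing the limit was not always enough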
HGIII-sPLA2 inh – Blocks human group III sPLA2 activity; QFRET BODIPY PC-A2 liposome hydrolysis, fluorescence; inhibition, % at 12.2 µM; actives 0.56% (n = 370,000); AID 743126;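 active = inhibition above mean plus 3 SD of compounds lying within the high and low control bounds, cut at about 19% in these data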;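 note: 0% = median of test compound wells and 100% = no enzyme DMSO wells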
PfM18AAP inh-1 – PfM18AAP enzyme inhibition; recombinant PfM18AAP, H-Glu-NHMec fluorogenic cleavage; inhibition, % at 7.35 µM; actives 1.2% (n = 290,000); AID 1822;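 active = inhibition above the campaign mean inhibition over all tested compounds plus 3 SD, cut at about 28% in these data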;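 note: 0% = plate median of test compound wells and 100% = 2 mM ZnCl2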
HTR2A ag – mouse HTR2A agonism via beta-arrestin recruitment; actives 0.66% (n = 360,000); P35363; activation, % at 7.6 µM; AID 624169; CHO-K1 mHTR2A beta-arrestin complementation, luminescence; percent of 30 µM serotonin response;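 active = activation above a run cutoff, the mean activation of all tested compounds plus 3 SD, cut at about 14% in these data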;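 note: 0% = plate median of compound wells and 100% = 30 µM serotonin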
PfM18AAP inh-2 – PfM18AAP inhibition, confirmation | recombinant PfM18AAP, H-Glu-NHMec fluorogenic cleavage | shares compounds with PfM18AAP inh-1 | actives 28% (n = 2,400) | inhibition, % at 7.35 µM;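 active = mean inhibition over replicate wells above the hit cutoff set for the earlier primary screen, cut at about 29% in these data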;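 note: 0% = median of test compound wells and 100% = 2 mM ZnCl2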
CTSL1 counter – counter-screen for PFM18AAP inhibitors: confirmation of human cathepsin L inhibitors; shares compounds with PfM18AAP inh-1; purified cathepsin L1, Z-Leu-Arg-MCA fluorescence; inhibition, % at 5.96 µM; 2,400 tested, under 10 active; AID 2178;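 active = average inhibition across replicates above the hit cutoff set in the earlier primary screen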;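 note: 0% = median of test compound wells and 100% = Z-Phe-Ala-diazomethylketone 1 µM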
Target sequence (P07711 whole entry, looked up): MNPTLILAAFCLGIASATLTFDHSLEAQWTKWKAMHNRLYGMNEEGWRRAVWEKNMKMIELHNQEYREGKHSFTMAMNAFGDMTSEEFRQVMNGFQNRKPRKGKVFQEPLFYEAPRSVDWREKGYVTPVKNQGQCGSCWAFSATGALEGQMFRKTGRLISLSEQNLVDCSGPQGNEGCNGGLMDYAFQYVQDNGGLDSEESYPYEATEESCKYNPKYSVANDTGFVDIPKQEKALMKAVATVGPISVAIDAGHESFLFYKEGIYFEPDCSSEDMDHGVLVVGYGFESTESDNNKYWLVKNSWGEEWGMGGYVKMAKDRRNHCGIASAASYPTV
The depositor's hits bear a star. An excerpt weighted towards active compounds, which were near 3.3% of everything screened.

What do the screens show for `Cc1ccc(Nc2ccc(C(=O)O)cc2N)cc1`?
HGIII-sPLA2 inh: -16; PfM18AAP inh-1: 55*; PfM18AAP inh-2: 4; CTSL1 counter: 7

What do the screens show for `CC(/C=N/n1c(-c2ccc(C)cc2)n[nH]c1=S)=C\c1ccco1`?
Lipid droplet: 17; Arr AP2 block: 0; CendR NRP1 mod: -23; HGIII-sPLA2 inh: 6; PfM18AAP inh-1: 14; HTR2A ag: 1

Results for O=C(NCCc1ccccc1)OCc1cn(-c2cccc(Cl)c2)nn1 ?
HGIII-sPLA2 inh: -7

What do the screens show for `Cc1nc2c(-c3ccc(F)cc3)cnn2c(N)c1-c1ccccc1`?
Lipid droplet: -4; Arr AP2 block: 4; CendR NRP1 mod: 8; HGIII-sPLA2 inh: 13; PfM18AAP inh-1: 7; HTR2A ag: -4

What do the screens show for `COC(=O)CCN1CCC2CC1c1cc(Cl)ccc12` (stereo not given)?
Arr AP2 block: -4; CendR NRP1 mod: -6; HGIII-sPLA2 inh: 2; HTR2A ag: -2

How did COC(=O)[C@]12CCCCC=C1N(Cc1ccc(OC)cc1)C(=O)[C@@H]2CC(=O)NCCCCc1ccccc1 do in these assays?
HGIII-sPLA2 inh: -27

What do the screens show for `CSC1=NSC2=NC(=O)/C(=C\c3coc4ccccc4c3=O)C(=N)N12`?
Lipid droplet: -5; Arr AP2 block: 1; CendR NRP1 mod: 122; HGIII-sPLA2 inh: -48; PfM18AAP inh-1: 5; HTR2A ag: 4

How did Cc1noc(C)c1C(=O)NNc1cc(Cl)ccc1Cl do in these assays?
Lipid droplet: -5; Arr AP2 block: 8; CendR NRP1 mod: 14; HGIII-sPLA2 inh: 0; PfM18AAP inh-1: 36*; HTR2A ag: 5; PfM18AAP inh-2: 9; CTSL1 counter: -3

What do the screens show for `CC(=O)Nc1ccc(NC(=O)CSc2nnc(-c3ccco3)o2)cc1`?
Lipid droplet: 26; Arr AP2 block: 4; CendR NRP1 mod: 9; HGIII-sPLA2 inh: 0; PfM18AAP inh-1: 4; HTR2A ag: 0

Results for COc1ccc(CCN2C(=O)CSC2=Nc2ccc(C(C)C)cc2)cc1OC ?
Lipid droplet: -14; Arr AP2 block: -25; CendR NRP1 mod: 6; HGIII-sPLA2 inh: -13; PfM18AAP inh-1: 0; HTR2A ag: 0

Results for NNc1ccc(S(=O)(=O)N2CCCCC2)cn1 ?
Lipid droplet: 18; Arr AP2 block: 5; CendR NRP1 mod: 5; HGIII-sPLA2 inh: 0; PfM18AAP inh-1: 33*; HTR2A ag: -1; PfM18AAP inh-2: 31*; CTSL1 counter: 1

How did COc1cc(-c2nc3ccc(C)cn3c2Nc2ccc3c(c2)OCCO3)ccc1O do in these assays?
Lipid droplet: -3; Arr AP2 block: 2; CendR NRP1 mod: 12; HGIII-sPLA2 inh: -8; PfM18AAP inh-1: 41*; HTR2A ag: -1; PfM18AAP inh-2: 41*; CTSL1 counter: -2

How did Oc1ccc(O)c(-c2cnns2)c1 do in these assays?
Lipid droplet: 2; Arr AP2 block: 17; CendR NRP1 mod: -12; HGIII-sPLA2 inh: 12; PfM18AAP inh-1: 86*; HTR2A ag: -2; PfM18AAP inh-2: 90*; CTSL1 counter: 1

Results for CC1(C(=O)NS(=O)(=O)c2ccc(Cl)cc2)CCN1C(=O)C/C=C/c1ccccc1 (stereo not given) ?
CendR NRP1 mod: -1; HGIII-sPLA2 inh: -1; HTR2A ag: 3

Results for CCn1c(SCC(=O)NCc2ccc3c(c2)OCO3)nnc1-c1cccs1 ?
Lipid droplet: 11; Arr AP2 block: 21; CendR NRP1 mod: -1; HGIII-sPLA2 inh: -1; PfM18AAP inh-1: 1; HTR2A ag: 3

Results for COc1cc(NC(=O)c2[nH]c(C)c(C(C)=O)c2C)c(OC)cc1Cl ?
HGIII-sPLA2 inh: 6

Results for CCN1/C(=C2\C(=O)N(C)C(=S)N2C)C=Cc2cc(C)ccc21 ?
Lipid droplet: -35; Arr AP2 block: -15; CendR NRP1 mod: -4; HGIII-sPLA2 inh: 3; PfM18AAP inh-1: 34*; HTR2A ag: 4; PfM18AAP inh-2: -13; CTSL1 counter: 5
